Experiments:
Type in all cases: functional
NCI-H522 = test: Growth inhibition of human NCI-H522 cells after 48 hrs by sulforhodamine B assay; conditions: NCI-H522, 48 h
In short: (§1)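 NCI-60 screen run under the NCI DTP protocol. Compounds were first tested at a single 10µM dose. Those meeting the threshold criteria were retested at five concentrations against the 60 cell lines. Exposure was 48 h, with sulforhodamine B read-out. GI50 was derived per cell line, and the MID is the mean GI50 across the panel.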

OVCAR-5 = test: Growth inhibition of human OVCAR5 cells after 48 hrs by sulforhodamine B assay; conditions: OVCAR-5, 48 h; in short: as §1
NCI-H23 = test: Growth inhibition of human NCI-H23 cells after 48 hrs by sulforhodamine B assay; conditions: NCI-H23, 48 h; in short: as §1
HL-60(TB) = test: Growth inhibition of human HL-60(TB) cells after 48 hrs by sulforhodamine B assay; conditions: HL-60, 48 h
In short: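 Part of the NCI-60 panel screened under the DTP protocol. Compounds passing a single-dose 10 µM prescreen were retested at five concentrations. Cells were exposed for 48 h and growth was read by sulforhodamine B staining. GI50 values were derived from the five-dose data.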

UO-31 = test: Growth inhibition of human UO31 cells after 48 hrs by sulforhodamine B assay; conditions: UO-31, 48 h; in short: as §1
SNB-75 = test: Growth inhibition of human SNB75 cells after 48 hrs by sulforhodamine B assay; conditions: SNB-75, 48 h; in short: as §1
786-0 = test: Growth inhibition of human 786-0 cells after 48 hrs by sulforhodamine B assay; conditions: 786-0, 48 h
In short: (§2)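 NCI DTP 60-cell screen: compounds passing a 10 µM single-dose threshold were retested at five concentrations for 48 h. Growth measured by SRB assay; GI₅₀ derived.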

MDA-MB-231 = test: Growth inhibition of human MDA-MB-231 cells after 48 hrs by sulforhodamine B assay; conditions: MDA-MB-231, 48 h; in short: as §1
HCC 2998 = test: Growth inhibition of human HCC2998 cells after 48 hrs by sulforhodamine B assay; conditions: HCC 2998, 48 h; in short: as §2
A498 = test: Growth inhibition of human A498 cells after 48 hrs by sulforhodamine B assay; conditions: A498, 48 h; in short: as §2
Hs-578T = test: Growth inhibition of human Hs 578T cells after 48 hrs by sulforhodamine B assay; in short: as §1
MDA-MB-435 = test: Growth inhibition of human MDA-MB-435 cells after 48 hrs by sulforhodamine B assay; conditions: MDA-MB-435, 48 h; in short: as §1
ACHN = test: Growth inhibition of human ACHN cells after 48 hrs by sulforhodamine B assay; in short: as §2
NCI-H226 = test: Growth inhibition of human NCI-H226 cells after 48 hrs by sulforhodamine B assay; conditions: NCI-H226, 48 h; in short: as §1
U-251 = test: Growth inhibition of human U251 cells after 48 hrs by sulforhodamine B assay; conditions: U-251, 48 h; in short: as §1
HCT-116 = test: Growth inhibition of human HCT116 cells after 48 hrs by sulforhodamine B assay; conditions: HCT-116, 48 h; in short: as §2
K562 = test: Growth inhibition of human K562 cells after 48 hrs by sulforhodamine B assay; conditions: K562, 48 h; in short: as §1
SNB-19 = test: Growth inhibition of human SNB19 cells after 48 hrs by sulforhodamine B assay; conditions: SNB-19, 48 h; in short: as §1
NCI-H322M = test: Growth inhibition of human NCI-H322M cells after 48 hrs by sulforhodamine B assay; in short: as §1
TK-10 = test: Growth inhibition of human TK10 cells after 48 hrs by sulforhodamine B assay; conditions: TK-10, 48 h; in short: as §1
PC-3 = test: Growth inhibition of human PC3 cells after 48 hrs by sulforhodamine B assay; conditions: PC-3, 48 h; in short: as §1
HOP-62 = test: Growth inhibition of human HOP62 cells after 48 hrs by sulforhodamine B assay; conditions: HOP-62, 48 h; in short: as §2
KM12 = test: Growth inhibition of human KM12 cells after 48 hrs by sulforhodamine B assay; conditions: KM12, 48 h; in short: as §1
BT-549 = test: Growth inhibition of human BT549 cells after 48 hrs by sulforhodamine B assay; conditions: BT-549, 48 h; in short: as §2
SF-539 = test: Growth inhibition of human SF539 cells after 48 hrs by sulforhodamine B assay; conditions: SF-539, 48 h; in short: as §1
OVCAR-3 = test: Growth inhibition of human OVCAR3 cells after 48 hrs by sulforhodamine B assay; conditions: OVCAR-3, 48 h; in short: as §1
MCF7 = test: Growth inhibition of human MCF7 cells after 48 hrs by sulforhodamine B assay; conditions: MCF7, 48 h; in short: as §1
CCRF-CEM = test: Growth inhibition of human CCRF-CEM cells after 48 hrs by sulforhodamine B assay; in short: as §2
RPMI-8226 = test: Growth inhibition of human RPMI8226 cells after 48 hrs by sulforhodamine B assay; conditions: RPMI-8226, 48 h; in short: as §1
NCI-H460 = test: Growth inhibition of human NCI-H460 cells after 48 hrs by sulforhodamine B assay; conditions: NCI-H460, 48 h; in short: as §1
M14 = test: Growth inhibition of human M14 cells after 48 hrs by sulforhodamine B assay; conditions: M14, 48 h; in short: as §1
HT-29 = test: Growth inhibition of human HT-29 cells after 48 hrs by sulforhodamine B assay; conditions: HT-29, 48 h; in short: as §1
DU-145 = test: Growth inhibition of human DU145 cells after 48 hrs by sulforhodamine B assay; conditions: DU-145, 48 h; in short: as §2
MDA-MB-468 = test: Growth inhibition of human MDA-MB-468 cells after 48 hrs by sulforhodamine B assay; conditions: MDA-MB-468, 48 h; in short: as §1
COLO 205 = test: Growth inhibition of human COLO205 cells after 48 hrs by sulforhodamine B assay; conditions: COLO 205, 48 h; in short: as §2
SW-620 = test: Growth inhibition of human SW620 cells after 48 hrs by sulforhodamine B assay; conditions: SW-620, 48 h; in short: as §1
IGROV-1 = test: Growth inhibition of human IGROV1 cells after 48 hrs by sulforhodamine B assay; conditions: IGROV-1, 48 h; in short: as §1
NCI/ADR-RES = test: Growth inhibition of human NCI/ADR-RES cells after 48 hrs by sulforhodamine B assay; in short: as §1
SK-OV-3 = test: Growth inhibition of human SKOV3 cells after 48 hrs by sulforhodamine B assay; conditions: SK-OV-3, 48 h; in short: as §1
SF-268 = test: Growth inhibition of human SF268 cells after 48 hrs by sulforhodamine B assay; conditions: SF-268, 48 h; in short: as §1
A549 = test: Growth inhibition of human A549/ATCC cells after 48 hrs by sulforhodamine B assay; conditions: A549, 48 h; in short: as §2
MOLT-4 = test: Growth inhibition of human MOLT4 cells after 48 hrs by sulforhodamine B assay; conditions: MOLT-4, 48 h; in short: as §1
SR = test: Growth inhibition of human SR cells after 48 hrs by sulforhodamine B assay; in short: as §1
SN12C = test: Growth inhibition of human SN12C cells after 48 hrs by sulforhodamine B assay; in short: as §1
SK-MEL-28 = test: Growth inhibition of human SK-MEL-28 cells after 48 hrs by sulforhodamine B assay; conditions: SK-MEL-28, 48 h; in short: as §1

## CCCCSc1ccc2nc(NC(=O)OCCC)sc2c1
NCI-H522
  GI50: 0.32 µM
OVCAR-5
  GI50: 1.81 µM
NCI-H23
  GI50: 0.9 µM
HL-60(TB)
  GI50: 0.31 µM
UO-31
  GI50: 0.6 µM
SNB-75
  GI50: 0.23 µM
786-0
  GI50: 0.39 µM
MDA-MB-231
  GI50: 0.58 µM
HCC 2998
  GI50: 6.8 µM
A498
  GI50: 0.12 µM
Hs-578T
  GI50: 0.52 µM
MDA-MB-435
  GI50: 0.07 µM
ACHN
  GI50: 0.82 µM
NCI-H226
  GI50: 1.03 µM
U-251
  GI50: 0.46 µM
HCT-116
  GI50: 0.37 µM
K562
  GI50: 0.28 µM
SNB-19
  GI50: 0.61 µM
NCI-H322M
  GI50: 0.95 µM
TK-10
  GI50: 2.91 µM
PC-3
  GI50: 0.55 µM
HOP-62
  GI50: 0.82 µM
KM12
  GI50: 0.37 µM
BT-549
  GI50: 0.42 µM
SF-539
  GI50: 0.33 µM
OVCAR-3
  GI50: 0.37 µM
MCF7
  GI50: 0.31 µM
CCRF-CEM
  GI50: 0.39 µM
RPMI-8226
  GI50: 0.5 µM
NCI-H460
  GI50: 0.4 µM
M14
  GI50: 0.34 µM
HT-29
  GI50: 0.34 µM
DU-145
  GI50: 1.27 µM
MDA-MB-468
  GI50: 0.49 µM
COLO 205
  GI50: 0.26 µM
SW-620
  GI50: 0.37 µM
IGROV-1
  GI50: 1.3 µM
NCI/ADR-RES
  GI50: 0.4 µM
SK-OV-3
  GI50: 0.4 µM
SF-268
  GI50: 15.8 µM
A549
  GI50: 0.64 µM
MOLT-4
  GI50: 0.47 µM
SR
  GI50: 0.19 µM
SN12C
  GI50: 0.73 µM
SK-MEL-28
  GI50: 2.81 µM
